The source of these data is ChEMBL document CHEMBL3091413, “Fine molecular tuning at position 4 of 2H-chromen-2-one derivatives in the search of potent and selective monoamine oxidase B inhibitors” (Eur J Med Chem, 2013).

Assay [1] deals with T1, Amine oxidase [flavin-containing] B (Rattus norvegicus, UniProt P19643).
T1 sequence (P19643 whole entry): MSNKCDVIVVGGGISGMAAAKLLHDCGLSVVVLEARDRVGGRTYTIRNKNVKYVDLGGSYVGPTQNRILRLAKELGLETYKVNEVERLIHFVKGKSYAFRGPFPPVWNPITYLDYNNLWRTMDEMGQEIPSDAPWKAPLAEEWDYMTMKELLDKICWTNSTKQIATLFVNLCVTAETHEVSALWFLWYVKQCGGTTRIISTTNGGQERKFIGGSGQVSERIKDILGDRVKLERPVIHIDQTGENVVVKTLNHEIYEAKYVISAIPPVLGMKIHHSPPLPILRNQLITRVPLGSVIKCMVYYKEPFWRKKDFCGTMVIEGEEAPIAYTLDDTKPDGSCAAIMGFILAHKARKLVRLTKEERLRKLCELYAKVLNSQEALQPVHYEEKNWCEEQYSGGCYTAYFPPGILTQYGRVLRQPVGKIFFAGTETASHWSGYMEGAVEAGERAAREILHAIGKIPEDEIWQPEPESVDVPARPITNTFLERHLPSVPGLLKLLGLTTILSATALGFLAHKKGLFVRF
In words: Inhibition of Sprague-Dawley rat MAO-B using Kynuramine as substrate assessed as formation of 4-hydroxyquinoline preincubated for 5 mins prior to substrate addition measured for 5 mins by spectrophotometry.

For assay [2], the species on record is Rattus norvegicus. In words: Selectivity ratio for Sprague-Dawley rat MAO-B to Sprague-Dawley rat MAO-A. In a few lines:
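Selectivity index is pIC50 MAO-B minus pIC50 MAO-A (ΔpIC50), from the rat brain mitochondrial kynuramine assay.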

Assay [3] concerns the target T2, Amine oxidase [flavin-containing] A (Rattus norvegicus, UniProt P21396).
T2 sequence (P21396 whole entry): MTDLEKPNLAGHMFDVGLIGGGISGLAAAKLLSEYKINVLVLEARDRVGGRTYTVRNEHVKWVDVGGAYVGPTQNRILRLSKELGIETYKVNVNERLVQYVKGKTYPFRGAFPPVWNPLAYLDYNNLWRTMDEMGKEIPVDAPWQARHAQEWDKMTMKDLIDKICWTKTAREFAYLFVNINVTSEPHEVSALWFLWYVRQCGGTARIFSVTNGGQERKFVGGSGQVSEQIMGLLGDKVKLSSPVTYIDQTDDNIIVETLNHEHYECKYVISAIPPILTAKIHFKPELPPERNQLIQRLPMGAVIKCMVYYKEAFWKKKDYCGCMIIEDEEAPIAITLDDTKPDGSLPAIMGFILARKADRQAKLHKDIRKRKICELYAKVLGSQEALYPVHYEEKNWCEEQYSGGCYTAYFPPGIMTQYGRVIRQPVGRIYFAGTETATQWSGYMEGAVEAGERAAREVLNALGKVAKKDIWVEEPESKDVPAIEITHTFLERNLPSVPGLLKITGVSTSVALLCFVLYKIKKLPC
In words: Inhibition of Sprague-Dawley rat MAO-A using Kynuramine as substrate assessed as formation of 4-hydroxyquinoline preincubated for 5 mins prior to substrate addition measured for 5 mins by spectrophotometry. In a few lines:
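Enzyme source: crude brain mitochondrial fraction from male Sprague-Dawley rats (200-250 g), decapitated. Brains were washed in ice-cold isotonic Na2HPO4/KH2PO4 buffer (pH 7.40) with sucrose, fractionated by differential centrifugation, and stored at -40 °C in isotonic phosphate buffer (pH 7.4) with KCl. Kynuramine oxidation to 4-hydroxyquinoline was monitored spectrophotometrically. Values are the mean of two or three independent experiments.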

Consider `NC(=O)COc1cc(=O)oc2cc(OCc3cccc(Cl)c3)ccc12`, for which the IC50 is 3.1 nM in assay [1] (read-out: IC50), 3.31 nM in assay [1] (read-out: pIC50 (converted)) and 24000 nM in assay [3]. For the same compound, in assay [2], the Selectivity ratio worked out at 7240.
As to `Cc1cc(=O)oc2cc(OCc3cccc(Cl)c3)ccc12`, the IC50 is 7.41 nM in assay [1] (read-out: pIC50 (converted)) and 5250 nM in assay [3].
The like results for `O=c1cc(Cl)c2ccc(OCc3cccc(Cl)c3)cc2o1` were, in that order, 20.9 nM and 8910 nM.
The like results for `CNc1cc(=O)oc2cc(OCc3cccc(Cl)c3)ccc12` were, in that order, 8.71 nM and 4070 nM.
